One may read the IC50 as the concentration at which inhibition is half-maximal. Low readings indicate higher potency, high ones lower potency. Broadly, the half-life is how long it takes for the measured level to halve. For orientation: clearance means the volume of plasma or blood freed of the substance per unit of time. For orientation: ED50 means the midpoint of the dose-response relation. High values mean weaker potency, low ones greater potency. One may read the bioavailability as dose-corrected exposure relative to a reference, in per cent. As a reminder, the AUC is the area under the concentration-time curve, a measure of exposure.

In data set [1] the target is cGMP-inhibited 3',5'-cyclic phosphodiesterase 3B (Homo sapiens, UniProt Q13370). Kind of data set: Inhibitory concentration required to inhibit human phosphodiesterase 3B expressed in Escherichia coli. The method, boiled down:
(§1)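 PDE3A and PDE3B made in E. coli BL21(DE3) pLysS after IPTG induction. Soluble extract ammonium sulfate-precipitated (50% saturation), dialysed, partially purified on DEAE Sepharose with a 70–250 mM NaCl gradient. IC50 is the mean of two or more experiments.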

Data set [2] has as its target cGMP-inhibited 3',5'-cyclic phosphodiesterase 3A (Homo sapiens, UniProt Q14432). Kind of data set: Inhibitory concentration required to inhibit human phosphodiesterase 3A expressed in Escherichia coli. In a few lines:
as §1

For data set [3], the system named is Rattus norvegicus. Briefly: Increased metabolic rate in male rats for 8-h period after 10 mg/kg dose. Type of data set: functional. In a few lines:
(§2)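 Male rats dosed orally at 1, 3 and 10 mg/kg. Metabolic rate monitored over 8 h post-dose and expressed as percentage increase in thermogenesis over the pre-dose rate.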

Data set [4] is described as follows: Half life in rat after intravenous administration at a concentration 0.5 mg/kg. It counts as ADME, organism-based. Also noted: dose 0.5 mg/kg, route intravenous. Conditions: in vivo. The method, boiled down: (§3)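 Rat pharmacokinetics after a 0.5 mg/kg intravenous dose; half-life and clearance derived from blood levels.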
Data set [5] concerns Rattus norvegicus. Kind of data set: Increased metabolic rate in male rats for 8-h period after 3 mg/kg dose. It counts as functional. In a few lines:
as §2

Data set [6] in a line: Plasma clearance in rat after intravenous administration at a concentration 0.5 mg/kg. Also noted: dose 0.5 mg/kg, route intravenous. It counts as ADME, organism-based. In a few lines:
as §3

Data set [7] relates to Rattus norvegicus. Briefly: In vivo plasma glycerol increase in anesthetized rat at 1 mg/kg iv dose for 60 min. It counts as functional. Conditions: 1 h. In a few lines:
(§4)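 Anesthetized rats given compound by intravenous infusion (1.0 mg/kg). Plasma glycerol increase over vehicle followed over a 90 min period, with a reading at 60 min taken as an index of lipolysis.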

The test system of data set [8] is Rattus norvegicus. Briefly: Maximal blood pressure decrease in rats at 0.1 mg/kg dose for 60 min. It counts as functional. In a few lines:
(§5)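 Anesthetized rats given increasing intravenous doses (0.01–0.1 mg/kg). Mean arterial pressure recorded from 5 min to 60 min post-dose; decrease expressed as percentage.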

Data set [9] in a line: Oral bioavailability was determined in rat after oral administration at a concentration 1 mg/kg. Type of data set: ADME, organism-based. Conditions: in vivo. The method, boiled down: (§6)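 Rats dosed orally at 1.0 mg/kg. Blood levels were measured, and AUC was normalized and compared with iv exposure to give oral bioavailability.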
Data set [10] relates to Rattus norvegicus. Kind of data set: Maximal blood pressure decrease in rats at 0.02 mg/kg dose for 60 min. It counts as functional. The method, boiled down: as §5
The test system of data set [11] is Rattus norvegicus. Briefly: In vivo plasma glycerol increase in anesthetized rat at 1 mg/kg iv dose for 90 min. It counts as functional. As to conditions: 1 h, in the assay text read “60 min” for “90 min”. In a few lines:
as §4

Data set [12] relates to Rattus norvegicus. Kind of data set: Area under curve was determined in rat after oral administration at a concentration 1 mg/kg. Type of data set: ADME, organism-based. Conditions: in vivo. Also noted: dose 1 mg/kg, route oral. The method, boiled down:
as §6

The target in data set [13] is Phosphodiesterase 3 (Homo sapiens) (UniProt Q14432+Q13370). Kind of data set: Relative inhibition of Phosphodiesterase 3A and Phosphodiesterase 3B. Type of data set: protein assay. In a few lines:
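PDE3A and PDE3B expressed in E. coli BL21 (DE3) pLysS after IPTG induction, ammonium sulfate precipitated, partially purified on DEAE Sepharose. Activity measured by [3H]cAMP SPA assay in 50 mM Tris pH 7.5, 8.3 mM MgCl2, 1.7 mM EGTA, 10 nM [3H]cAMP, room temperature, 2–15 min. IC50s on each isoform are means of two or more experiments.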

Sequence of cGMP-inhibited 3',5'-cyclic phosphodiesterase 3A (Q14432 whole entry): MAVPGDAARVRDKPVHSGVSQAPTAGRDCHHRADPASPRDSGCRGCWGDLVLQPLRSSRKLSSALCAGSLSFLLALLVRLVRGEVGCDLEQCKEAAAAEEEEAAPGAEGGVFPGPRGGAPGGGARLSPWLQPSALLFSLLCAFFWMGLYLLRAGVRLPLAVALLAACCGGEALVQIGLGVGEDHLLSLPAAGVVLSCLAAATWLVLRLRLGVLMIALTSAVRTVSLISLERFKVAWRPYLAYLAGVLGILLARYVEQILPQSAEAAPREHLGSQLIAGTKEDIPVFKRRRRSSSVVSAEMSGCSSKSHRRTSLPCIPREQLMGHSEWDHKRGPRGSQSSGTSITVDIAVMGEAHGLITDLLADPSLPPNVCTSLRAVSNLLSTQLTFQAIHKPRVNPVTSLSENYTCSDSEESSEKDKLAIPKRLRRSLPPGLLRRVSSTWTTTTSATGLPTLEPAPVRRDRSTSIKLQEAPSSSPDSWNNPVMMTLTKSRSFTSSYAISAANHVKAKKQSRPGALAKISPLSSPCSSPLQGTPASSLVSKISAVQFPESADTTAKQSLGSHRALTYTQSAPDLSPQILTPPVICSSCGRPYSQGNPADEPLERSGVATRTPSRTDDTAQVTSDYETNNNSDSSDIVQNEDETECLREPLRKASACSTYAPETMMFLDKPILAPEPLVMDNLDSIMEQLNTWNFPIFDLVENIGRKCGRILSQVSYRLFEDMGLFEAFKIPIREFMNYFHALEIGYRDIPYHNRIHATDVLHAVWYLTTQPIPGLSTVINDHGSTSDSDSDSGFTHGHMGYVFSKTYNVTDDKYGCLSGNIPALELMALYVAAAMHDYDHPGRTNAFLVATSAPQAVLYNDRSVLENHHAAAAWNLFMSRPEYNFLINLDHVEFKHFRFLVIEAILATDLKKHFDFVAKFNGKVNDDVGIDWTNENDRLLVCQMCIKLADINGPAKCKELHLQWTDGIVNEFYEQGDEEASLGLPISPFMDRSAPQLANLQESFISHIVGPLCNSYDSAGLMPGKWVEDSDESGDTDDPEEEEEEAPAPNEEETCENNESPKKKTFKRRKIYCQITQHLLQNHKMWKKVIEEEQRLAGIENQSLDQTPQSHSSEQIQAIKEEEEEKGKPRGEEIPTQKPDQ
Sequence of cGMP-inhibited 3',5'-cyclic phosphodiesterase 3B (Q13370 whole entry): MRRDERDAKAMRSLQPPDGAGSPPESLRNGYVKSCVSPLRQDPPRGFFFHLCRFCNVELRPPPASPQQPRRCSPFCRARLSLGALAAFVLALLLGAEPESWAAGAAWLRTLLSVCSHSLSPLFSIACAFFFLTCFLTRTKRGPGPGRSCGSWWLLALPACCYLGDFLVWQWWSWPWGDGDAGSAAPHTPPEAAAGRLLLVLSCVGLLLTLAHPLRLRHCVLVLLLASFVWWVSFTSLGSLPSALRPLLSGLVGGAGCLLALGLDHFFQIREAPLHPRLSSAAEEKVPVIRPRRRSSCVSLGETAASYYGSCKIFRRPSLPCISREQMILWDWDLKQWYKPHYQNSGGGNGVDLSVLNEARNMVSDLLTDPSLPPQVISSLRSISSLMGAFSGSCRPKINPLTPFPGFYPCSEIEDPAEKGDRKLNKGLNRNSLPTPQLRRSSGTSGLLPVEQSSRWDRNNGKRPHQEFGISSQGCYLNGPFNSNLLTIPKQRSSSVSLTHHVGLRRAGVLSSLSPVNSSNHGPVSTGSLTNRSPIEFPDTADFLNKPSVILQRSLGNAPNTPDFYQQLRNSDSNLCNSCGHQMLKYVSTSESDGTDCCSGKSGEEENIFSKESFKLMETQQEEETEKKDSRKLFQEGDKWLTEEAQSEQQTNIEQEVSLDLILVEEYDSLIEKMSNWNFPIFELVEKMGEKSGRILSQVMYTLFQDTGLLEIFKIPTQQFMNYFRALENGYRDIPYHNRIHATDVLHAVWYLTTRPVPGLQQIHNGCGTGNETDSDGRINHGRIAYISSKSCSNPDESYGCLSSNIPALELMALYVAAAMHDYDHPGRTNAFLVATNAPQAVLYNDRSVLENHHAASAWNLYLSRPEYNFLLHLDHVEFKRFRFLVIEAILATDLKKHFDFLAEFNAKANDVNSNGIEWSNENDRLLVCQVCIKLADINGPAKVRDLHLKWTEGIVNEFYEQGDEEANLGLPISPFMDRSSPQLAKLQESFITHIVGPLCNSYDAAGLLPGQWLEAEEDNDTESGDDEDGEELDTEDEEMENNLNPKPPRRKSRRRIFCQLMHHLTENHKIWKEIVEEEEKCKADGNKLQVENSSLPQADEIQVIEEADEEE

For `C[C@@H]1CC(=O)NN=C1c1ccc(NC(=O)c2ccccc2C(F)(F)F)cc1`, the IC50 in data set [1] came out at 5 nM; in [2], 15 nM.

As for `CC1CC(=O)NN=C1c1ccc(NC2=C(Cc3cccc([N+](=O)[O-])c3)C(=O)CCC2)cc1` (stereo not drawn), the results for the IC50 in data set [1] and in data set [2] were 0.94 nM and 3.1 nM, respectively.

As to `CN(C(=O)CCCOc1ccc2[nH]c(=O)ccc2c1)C1CCCCC1` [CILOSTAMIDE], the IC50 in data set [1] amounted to 18 nM.

Turning to `CC1CC(=O)NN=C1c1ccc(/N=C2\CCCC(O)=C2Cc2ccccc2)c(F)c1` (stereo not drawn), the IC50 in [1] is 0.26 nM; in data set [2], 1.2 nM.

As to `CC1(C)C(=O)NN=C1c1ccc(NC2=C(Cc3ccccc3Cl)C(=O)CCC2)cc1F`, the IC50 was 0.53 nM in data set [1] and 7.2 nM in [2].

Consider `CC1(C)C(=O)NN=C1c1ccc(NC2=C(Cc3cccc(C#N)c3)C(=O)CCC2)cc1F`, for which the concentration for half-maximal inhibition (IC50) came out at 3.2 nM in data set [1] and 69 nM in data set [2].

Take `CC1(C)C(=O)NN=C1c1ccc(NC2=C(Cc3ccccc3)C(=O)CCC2)cc1`: the results for the IC50 in data set [1] and in data set [2] were 10 nM and 53 nM, respectively.

With `CC1CC(=O)NN=C1c1cc(F)c(NC2=C(Cc3ccccc3)C(=O)CCC2)cc1F` (stereo not drawn), the concentration for half-maximal inhibition (IC50) in [1] turned out to be 0.62 nM; in data set [2], 1.6 nM.

With `CC1CC(=O)NN=C1c1ccc(NC2=C(Cc3cccc(F)c3)C(=O)CCC2)cc1` (stereo not drawn), the IC50 in data set [1] worked out at 0.7 nM; in data set [2] it was 2.8 nM.

With `CC1CC(=O)NN=C1c1ccc(NC2=C(Cc3cccc(I)c3)C(=O)CCC2)cc1` (stereo not drawn), the IC50 worked out at 0.11 nM in [1] and 0.33 nM in data set [2].

Consider `Cc1cc(NC2=C(Cc3ccccc3)C(=O)CCC2)ccc1C1=NNC(=O)C1(C)C`, for which the IC50 in data set [1] was determined as 4.8 nM; in data set [2], 38 nM.

For the compound `CC1CC(=O)NN=C1c1ccc(NC2=C(Cc3ccccc3C(F)(F)F)C(=O)CCC2)cc1` (stereo not drawn), the IC50 in [1] was found to be 0.35 nM; in data set [2], 0.83 nM.

For `Cc1cc(C2=NNC(=O)CC2C)ccc1/N=C1\CCCC(O)=C1Cc1ccccc1` (stereo not drawn), the concentration for half-maximal inhibition (IC50) in [1] amounted to 0.61 nM; in data set [2], 3.7 nM.

Consider `C[C@@H]1CC(=O)NN=C1c1ccc(NC2=C(Cc3ccccc3)C(=O)CCC2)cc1`, for which the Metabolic rate in the data set with Rattus norvegicus [3] is 21%; in the data set on Rattus norvegicus [5], 14%. Besides, in data set [4], the half-life was 1 h. Moreover, the IC50 in data set [1] came to 0.19 nM; in data set [2], 1.3 nM. The compound also displayed a clearance in data set [6] of 6.8 mL/min/kg. The 50% effective dose (ED50) in the data set with Rattus norvegicus [7] and in the data set with Rattus norvegicus [11] was 0.6 mg/kg throughout. The Max decrease with Rattus norvegicus [8] turned out to be 40%; in the data set with Rattus norvegicus [10] it was 20%. Also, in data set [9], the bioavailability was 61%. Besides, the AUC with Rattus norvegicus [12] stood at 3.6 µM·h.

For `COc1ccccc1CC1=C(Nc2ccc(C3=NNC(=O)CC3C)cc2)CCCC1=O` (stereo not drawn), the figures for the IC50 in [1] and in data set [2] were 0.13 nM and 0.39 nM, respectively.

Regarding `CC1(C)C(=O)NN=C1c1ccc(NC2=C(Cc3cccc([N+](=O)[O-])c3)C(=O)CCC2)cc1Cl`, the figures for the IC50 in [1] and in data set [2] were 30 nM and 550 nM, respectively.

For the compound `CC1CC(=O)NN=C1c1ccc(NC2=C(Cc3ccccc3)C(=O)CCC2)cc1Cl` (stereo not drawn), the IC50 in data set [1] worked out at 4.8 nM; in data set [2], 46 nM.

Regarding `CC1CC(=O)NN=C1c1ccc(NC2=C(Cc3ccc([N+](=O)[O-])cc3)C(=O)CCC2)cc1` (stereo not drawn), the values for the IC50 in data set [1] and in [2] were 5.5 nM and 24 nM, respectively.

Regarding `CC1(C)C(=O)NN=C1c1ccc(NC2=C(Cc3ccc(F)cc3)C(=O)CCC2)cc1F`, the IC50 in [1] was determined as 3.1 nM; in data set [2] it was 63 nM.

Regarding `CC1(C)C(=O)NN=C1c1ccc(NC2=C(Cc3cccc(F)c3)C(=O)CCC2)cc1F`, the IC50 stood at 5.6 nM in data set [1] and 43 nM in data set [2].

As to `CC1CC(=O)NN=C1c1ccc(NC2=C(Cc3cccc(Br)c3)C(=O)CCC2)cc1` (stereo not drawn), the IC50 was 0.3 nM in data set [1] and 0.94 nM in data set [2].

Consider `CC1(C)C(=O)NN=C1c1ccc(NC2=C(Cc3ccccc3F)C(=O)CCC2)cc1F`, for which the IC50 came to 1.1 nM in [1] and 16 nM in [2].

Turning to `Cc1cc(NC2=C(Cc3ccccc3)C(=O)CCC2)ccc1C1=NNC(=O)CC1C` (stereo not drawn), the results for the IC50 in [1] and in data set [2] were 2.6 nM and 22 nM, respectively.

For `CCOC(=O)Nc1ccc(C2=NNC(=O)C[C@H]2C)cc1`, the IC50 was found to be 8.5 nM in data set [1] and 24 nM in data set [2].

As for `CCc1cc(NC2=C(Cc3ccccc3)C(=O)CCC2)ccc1C1=NNC(=O)CC1C` (stereo not drawn), the IC50 was determined as 21 nM in [1] and 101 nM in data set [2].

Turning to `CC(=O)Nc1ccc(C2=NNC(=O)C[C@H]2C)cc1`, the IC50 in data set [1] was 37 nM; in data set [2] it was 96 nM.

`CC1(C)C(=O)NN=C1c1ccc(NC2=C(Cc3c(Cl)cccc3Cl)C(=O)CCC2)cc1F`: the IC50 in data set [1] turned out to be 0.13 nM; in data set [2], 2.2 nM.

`CC1(C)C(=O)NN=C1c1ccc(NC2=C(Cc3ccccc3Cl)C(=O)CCC2)cc1Cl`: the values for the IC50 in [1] and in data set [2] were 6.3 nM and 77 nM, respectively.

Take `CC1=C(Nc2ccc(C3=NNC(=O)C[C@H]3C)cc2)CCCC1=O`: the IC50 in data set [1] is 8.8 nM; in data set [2], 44 nM.

For `COc1ccc(CC2=C(Nc3ccc(C4=NNC(=O)CC4C)cc3)CCCC2=O)cc1` (stereo not drawn), the IC50 worked out at 0.7 nM in [1] and 2.3 nM in data set [2].

On to `CC1(C)C(=O)NN=C1c1ccc(NC2=C(Cc3ccccc3)C(=O)CCC2)cc1F`, for which the IC50 is 2.5 nM in data set [1] and 20 nM in [2].

With `CC1(C)C(=O)NN=C1c1ccc(NC2=C(Cc3cccc([N+](=O)[O-])c3)C(=O)CCC2)cc1F`, the IC50 in data set [1] turned out to be 4.5 nM; in data set [2], 150 nM. For the same compound, the Selectivity in [13] stood at 33.

Regarding `CC1(C)C(=O)NN=C1c1ccc(/N=C2\CCCC(O)=C2Cc2cccc(C#N)c2)c(F)c1F`, the figures for the 50% inhibitory concentration (IC50) in [1] and in [2] were 0.33 nM and 7.6 nM, respectively. In data set [13], the Selectivity came out at 23.

For the compound `CC1CC(=O)NN=C1c1ccc(NC2=C(Cc3ccccc3)C(=O)CCC2)cc1F` (stereo not drawn), the IC50 in [1] turned out to be 0.24 nM; in data set [2], 1.6 nM.

As for `Cc1cc(NC2=C(Cc3cccc(C#N)c3)C(=O)CCC2)ccc1C1=NNC(=O)C1(C)C`, the figures for the IC50 in data set [1] and in data set [2] were 10 nM and 130 nM, respectively.

Consider `CC1CC(=O)NN=C1c1ccc(NC(=O)OCc2ccccc2)cc1` (stereo not drawn), for which the IC50 turned out to be 1 nM in data set [1] and 2.9 nM in data set [2].

The record behind these values is ChEMBL document CHEMBL1136355, “Benzyl vinylogous amide substituted aryldihydropyridazinones and aryldimethylpyrazolones as potent and selective PDE3B inhibitors” (Bioorg Med Chem Lett, 2003).
